# Screening data (PubChem)
# This is a sample that favours compounds with a hit; in the whole collection about 3.4% have one here.
# Cl transport mod: modulators of human KCC2 chloride dependent transport; 190,000 tested, 2.2% active; Q9H2X9; KCC2 cells, thallium flux FluoZin-2 fluorescence; B-score of Tl+ flux slope (higher = more flux/activation; lower = inhibition) at 10 µM; AID 1456;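 active means thallium flux slope and its plate-corrected score both differing from the plate sample mean at a set confidence after two filtering rounds, in either direction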;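 further: slope of fluorescence scaled to starting intensity during 10 to 20 s after thallium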
# DTT redox prof: compounds producing H2O2 with reducing agent – biochemical, NIH compound library profiling, artefact control for MLSCN library redox annotation, primary screen. DTT-dependent redox cycling H2O2, phenol red/HRP absorbance; 100% = 100 µM peroxide control, 0% = buffer. activation, % at 10 µM. 200,000 tested, 0.03% active. AID 878;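 active means activation of at least 50% relative to the plate's high and low controls in the primary single-dose screen; inactive means activation below 50%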;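 further: compound incubated with DTT at 0.8 mM final as the reducing agent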
# ROMK mod: modulators of human ROMK potassium channel; Tet-inducible ROMK, thallium flux fluorescence; actives lie on both sides; B-score at 10 µM; 130,000 tested, 2% active;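 active means signal ratio slope over the read window, or its plate-corrected B-score, at least 3 SD from the plate mean, either direction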;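 further: B-score of the F/F0 ratio slope over 7 to 12 s after thallium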
# p97 inhibitor: inhibitors of human p97 ATPase | P55072 | recombinant p97 ATPase, Kinase-Glo ATP luminescence, 3 h | inhibition, % at 8 µM | 220,000 tested, 0.42% active; in the data active means inhibition above about 15%;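 further: 0% = DMSO vehicle and 100% = wells lacking enzyme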
# PKD1 kinase inh: blocks activity of human protein kinase D1; 200,000 tested, 0.056% active; inhibition, % (no concentration beside the values); Q15139; AID 797; PKD1 kinase fluorescence polarization assay; in the data active means inhibition above about 50%
# Mdm2 ligase inh: inhibitors of human Mdm2 E3 ubiquitin ligase. 210,000 tested, 0.11% active. Q00987. signal enhancement, % at 5 µM. cell-based MDM2 ubiquitination luciferase reporter, 2 h; 0 = plate control, 100 = twice control, blank-subtracted;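 active means signal enhancement of 30% or more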;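 further: luminescence tracks abundance of the self-degrading MDM2-luciferase fusion protein; higher signal means inhibition of MDM2 E3 ligase activity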
#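 Test system: stable mammalian line carrying autodegrading MDM2–luciferase fusion reporter; quantity: 2000 cells in each well; times: 4 h cell settling then 2 h compound exposure, 37 °C; detection: luminescence with SteadyLite reagent, 15 min at room temperature; evaluation: percent signal gain over controls, blank-subtracted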
# KCC2 sec1: confirmation of human KCC2 transport modulators. shares compounds with Cl transport mod. HEK293-KCC2, thallium flux, FluoZin2 fluorescence; hits give high values. normalised thallium flux (F/F0 slope) at 10 µM. 3,700 tested, 15% active. AID 1713;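 active means thallium flux slope above the same plate's solvent-only control mean plus 3 SD; inconclusive means the two replicate wells disagree; inactive means no significant difference from solvent-only control wells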
# KCC2 bumet counter: bumetanide-insensitive thallium flux in KCC2 cells with ouabain, counter-screen. shares compounds with Cl transport mod. HEK293-KCC2 + bumetanide/ouabain, thallium flux FluoZin2; hits give high values. normalized thallium flux at 10 µM. 3,700 tested, 49% active. AID 1714;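 active means thallium entry rate above the same plate's blocked-transporter control wells by more than 3 SD; inconclusive means the two repeat wells disagree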;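 further: raw slope of fluorescence over initial fluorescence between 10 and 20 s after thallium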
# KCC2 secondary2: confirmation of human KCC2 transport modulators. shares compounds with Cl transport mod. HEK293-KCC2, thallium flux FluoZin2 fluorescence; actives lie on both sides; F/F0 rise rate, 10–20 s post-thallium. normalized thallium flux at 10 µM. 3,700 tested, 23% active;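 active means thallium flux slope more than 3 SD above or below the plate's solvent-only control mean, mostly below; inconclusive means the two repeat wells disagreed; inactive means no significant shift from solvent-only controls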;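 further: raw slope with 0.1% DMSO as baseline and bumetanide as block control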
# HEK293 Tl flux: counter-screen for KCC2 modulators: effect in parental HEK293 cells; shares compounds with Cl transport mod; 3,700 tested, 46% active; thallium flux rate (normalised fluorescence) at 10 µM; AID 1716; thallium flux FluoZin2, ouabain; baseline-ratio fluorescence slope, 10–20 s after thallium;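 active means thallium flux rate significantly above the same plate's solvent-only control wells, beyond their mean plus 3 SD; inconclusive means the two replicate wells gave conflicting results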
# KCC2 retest ouab: confirmation of human KCC2 modulators with ouabain | shares compounds with Cl transport mod | HEK293-KCC2, thallium flux FluoZin2 fluorescence; bidirectional: low = inhibitor, high = activator | raw Tl+ flux slope (below DMSO = inhibition, above = activation) at 10 µM | 3,700 tested, 48% active | AID 1717;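 active means thallium flux slope beyond 3 SD from same-plate DMSO control mean in most replicates, usually higher, sometimes lower; inconclusive means repeat tests gave conflicting results; inactive means no significant difference from controls in most replicates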;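 further: slope of initial-normalized fluorescence between seconds 10 and 20 after thallium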
# HEK counter2: acts in parental HEK cells, second KCC2 counter-screen. thallium flux slope at 10 µM. 3,700 tested, 33% active. HEK293 parental, thallium flux FluoZin-2 fluorescence slope. AID 1718. shares compounds with Cl transport mod;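 active means thallium flux slope above the same plate's solvent-control mean plus 3 SD in both duplicate wells; inconclusive means duplicate wells that disagreed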;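 further: run without ouabain in cells lacking the KCC2 cotransporter; slope of fluorescence scaled to its starting value between 10 and 20 s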
# Starred values were filed as active, the others as inactive; u = inconclusive; x = no result given.
SMILES,Cl transport mod,DTT redox prof,ROMK mod,p97 inhibitor,PKD1 kinase inh,Mdm2 ligase inh,KCC2 sec1,KCC2 bumet counter,KCC2 secondary2,HEK293 Tl flux,KCC2 retest ouab,HEK counter2
Cc1ccc(NC(=O)CCCSc2ccccc2)cc1S(=O)(=O)N1CCOCC1,-3*,-1,-1.7,1,-2,-12,0.018,0.0044,u,0.0068,0.016,0.01
COc1ccc(/C=C2\CCCC(C(=O)C(F)(F)F)=C2O)cc1,x,0,-2.6,-7,-2,-19,0.0094,0.024*,0.03,0.011*,0.034*,0.01*
CN(C)/C=C/C(=O)c1ccc(C(F)(F)F)cc1F,1.8,-1,1.2,-2,0,-3,x,x,x,x,x,x
O=c1cc(CSc2nnnn2-c2ccccc2)nc2scc(-c3ccccc3)n12,-4.7*,2,-0.24,3,-5,-12,0.0088,0.0072,0.024*,0.0065,0.013*,0.0094
O=C(Oc1ccc2ccccc2c1Cl)N1CCCC1,x,-1,x,-9,-13,-19,0.0062,0.0053,0.029,0.0063,0.015*,0.0094
CCN(CCCn1c(=S)[nH]c2ccc(N3CCOCC3)cc2c1=O)c1ccccc1,4.9*,-1,0.5,-3,4,-5,0.012*,0.017*,0.03,0.0095*,0.052*,0.011*
O=C(N/N=C/c1ccc(-c2cccc(C(F)(F)F)c2)o1)c1cccc(F)c1,12*,-3,x,0,-3,-4,0.0086,0.016*,0.033,0.012*,u,0.01
C=CCN1C(=O)NC(c2ccc(OC)cc2)(C(F)(F)F)S/C1=C(\C#N)c1nnc(N2CCOCC2)n1-c1ccccc1 (centres undefined),-0.84,0,-0.58,-3,-8,-6,x,x,x,x,x,x
CC1=NN(c2nc(-c3ccc(F)cc3)cs2)C(=O)C1,-0.37,18,x,7,-4,-12,x,x,x,x,x,x
COc1ccc(S(=O)(=O)N(C)CC(=O)N2CCN(Cc3ccccc3)CC2)cc1C,-4.1*,0,x,2,-2,5,0.011,0.006,0.026*,0.0039,0.015*,0.012
O=C(COc1ccc([N+](=O)[O-])cc1)NNC(=S)NC(=O)c1ccc(Br)cc1,6*,0,-1.6,6,-4,-8,u,0.029*,0.03,0.018*,0.027*,u
CCCn1nnc(NC(=O)c2ccc(-c3cccc(Cl)c3)o2)n1,-1.5,0,x,4,-5,-16,x,x,x,x,x,x
CCCn1nnc(NC(=O)c2sc3ccccc3c2Cl)n1,x,3,0.24,0,-3,-28,x,x,x,x,x,x
C=CCN1C(=O)c2cccc3c(Br)ccc(c23)C1=O,-0.45,0,x,2,0,-6,x,x,x,x,x,x
c1cnc2ncc3sccc3c2c1,0.6,0,-0.25,6,-7,-20,x,x,x,x,x,x
S=c1nc(C2CC2)n(-c2ccccc2)[nH]1,4*,x,x,-1,x,x,0.014*,0.012*,0.031,0.01*,u,u
CC(=O)Nc1cccc(-c2nc3ccccc3s2)c1,x,0,0.31,3,-2,3,x,x,x,x,x,x
CN1CCC(OC(c2ccccc2)c2ccccc2)CC1,4.7*,1,x,7,-9,x,0.0099,0.0069,0.03,u,0.022,0.0097
S=C(N/N=C1\C2CN3CCN(C2)CC1(c1ccccc1)C3)Nc1ccccc1,0.82,0,0.52,-4,-5,3,x,x,x,x,x,x
S=c1[nH]nc(-c2ccncc2)n1/N=C/C=C/c1ccco1,0.25,-1,-0.37,12,-1,-89,x,x,x,x,x,x
CN(CC(=O)Nc1ccc(S(=O)(=O)N(C)C)cc1)Cc1ccc(C(F)(F)F)cc1,-0.68,-1,0.4,2,0,1,x,x,x,x,x,x
COc1ccc(C(=O)NNC(=O)c2ccc(C(C)(C)C)cc2)cc1,-1.3,0,0.41,3,-2,-27,x,x,x,x,x,x
C/C(=N\NC(=S)NCCc1ccccc1)c1ccc(C#N)cc1,0.51,0,-0.017,-7,1,-1,x,x,x,x,x,x
CCOc1ccc(NC(=S)NC(=O)c2ccco2)cc1,184*,x,x,-1,x,x,0.063*,0.18*,0.048*,0.11*,0.098*,0.041*
CCOC(=O)c1cc(-c2ccc(C)c([N+](=O)[O-])c2)nc2c1c(=O)n(C)c(=O)n2C,-0.6,0,1.1,0,1,5,x,x,x,x,x,x
SMILES,Cl transport mod,DTT redox prof,ROMK mod,p97 inhibitor,PKD1 kinase inh,Mdm2 ligase inh,KCC2 sec1,KCC2 bumet counter,KCC2 secondary2,HEK293 Tl flux,KCC2 retest ouab,HEK counter2
CN(CC(=O)N1CCN(Cc2ccccc2)CC1)S(=O)(=O)c1cccc2nsnc12,-3.2*,10,-0.017,0,-5,-15,0.0065,0.0044,0.02*,0.0069,0.013*,0.01
Cc1ccc(NCc2nnc(SCC(=O)N3CCCc4ccccc43)o2)c(C)c1,0.46,1,x,3,0,-6,x,x,x,x,x,x
S=c1[nH]c(-c2ccccc2)cn1/N=C/c1cccnc1,1.7,x,0.17,3,x,-2,x,x,x,x,x,x
CCOC(=O)c1c(C)[nH]c(C)c1C(=O)COC(=O)[C@@H](NC(=O)c1ccccc1OCC)C(C)C,-1.4,0,-0.21,-5,1,-18,x,x,x,x,x,x
O=C(CO/N=C1\CCCc2nonc21)Nc1ccccc1Cl,0.44,0,-0.015,10,-5,-12,x,x,x,x,x,x
CC1(C)CN(c2ccc(Br)cc2Br)C1=O,0.88,0,x,2,1,-16,x,x,x,x,x,x
O=C(NC(=S)Nc1ccc(CN2CCCCC2)cc1)c1cc2ccccc2o1,13*,x,-0.0042,6,x,-12,0.0067,0.017*,0.05*,0.031*,0.033*,0.032*
C/C(=N\NC(=S)NCc1ccccc1)c1ccc(Cl)s1,10*,1,0.15,-1,-1,0,0.0097,0.017*,0.034,u,0.026*,0.012
CN(CC(=O)Nc1ccccc1N1CCOCC1)CC(=O)Nc1ccc(F)c(F)c1F,0.056,-1,-0.33,8,-8,-11,x,x,x,x,x,x
O=C(Oc1ccc(-c2ccccc2)cc1)N1CCOCC1,-0.19,0,x,-3,-6,-13,x,x,x,x,x,x
